Experimental data of several laboratories.
Compare with care: the assays were run in different laboratories. Values after ≈ are worked out from the molar mass of the structure shown.

SMILES	organism	test	system	setting	quantity	result
CC(C)CN(C[C@@H](O)[C@H](Cc1ccccc1)NC(=O)O[C@H]1CO[C@H]2OCC[C@H]21)S(=O)(=O)c1ccc(N)cc1	Human immunodeficiency virus 1	viral replication, inhibitor	MT2	–	IC50	0.0016 µM
CC(C)Nc1cccnc1N1CCN(C(=O)c2cc3cc(NS(C)(=O)=O)ccc3[nH]2)CC1	Human immunodeficiency virus 1	viral replication, inhibitor	human PBMC	clinical isolate	IC90	0.0576 µM
COC(=O)c1cc(-c2cccc(NC(=O)Nc3c(C)cccc3C)c2)on1	Mycolicibacterium fortuitum	microbial growth, broth dilution	ATCC6841	48 h	MIC	> 64 µg/mL
Cc1ccnc2c1NC(=O)c1cccnc1N2C1CC1	Human immunodeficiency virus 1	viral replication	human PBMC	clinical isolate	IC90	0.242 µM
CC(C)CN(C[C@@H](O)[C@H](Cc1ccccc1)NC(=O)O[C@H]1CO[C@H]2OCC[C@H]21)S(=O)(=O)c1ccc(N)cc1	Human immunodeficiency virus 1	viral replication	T-lymphoid	–	IC50	0.0016 µM
COC(=O)c1cc(-c2ccc(NC(=O)Nc3ccc(Cl)c(Cl)c3)cc2)on1	Mycolicibacterium fortuitum	microbial growth, broth dilution	ATCC6841	48 h	MIC	> 64 µg/mL
CC(C)CN(C[C@@H](O)[C@H](Cc1ccccc1)NC(=O)O[C@H]1CO[C@H]2OCC[C@H]21)S(=O)(=O)c1ccc(B(O)O)cc1	Human immunodeficiency virus 1	viral replication, inhibitor	MT2	–	IC50	0.049 µM
CC[C@H](C)C[C@H](C)CCCCCCCCC(=O)N[C@H]1C[C@@H](O)[C@@H](NCCN)NC(=O)[C@@H]2[C@@H](O)CCN2C(=O)[C@H]([C@H](O)CCN)NC(=O)[C@H]([C@H](O)[C@@H](O)c2ccc(O)cc2)NC(=O)[C@@H]2C[C@@H](O)CN2C(=O)[C@H]([C@@H](C)O)NC1=O	Clavispora lusitaniae	microbial growth, broth dilution	MY1396	–	MIC	0.25 µg/mL (≈ 0.229 µM)
